# From paper PMC3150610 (Journal of medicinal chemistry, 2011)
# Key:
# [1] = molecular target: human thrombin (Homo sapiens, UniProt P00734); test: Michaelis-Menten kinetics of Spectrozyme TH hydrolysis by thrombin; format: biochemical; details: for VMAX of Spectrozyme TH hydrolysis: pH 7.4
# Summary of the method: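 Human α-thrombin (5–10 nM) with Spectrozyme TH at 10 to 600 μM, at fixed test compound levels of 0–30 μM. Run in 20 mM Tris-HCl, pH 7.4, at 37 °C. Initial rate taken from the linear rise in A405 while under 10% of substrate was consumed. Data fitted to the Michaelis-Menten equation for KM and VMAX.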
# [2] = tested on: citrated human plasma; test: Prothrombin time; details: thromboplastin initiator
# Summary of the method: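 Test compound brought up in citrated human plasma and held 30 s at 37 °C. Pre-warmed thromboplastin (reconstituted per manufacturer, 37 °C) then added and clotting time read on a fibrometer in a one-stage assay. Deionized water served as the no-anticoagulant control. Run in duplicate. Quadratic trendline fit gave the concentration doubling PT.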
# [3] = molecular target: Human α-thrombin (Homo sapiens, UniProt P00734); format: biochemical; details: for fold change in IC50 (weaker) relative to 12a: comparator 12a; for fold weaker thrombin inhibition of di-sulfated dimers: comparator not given
# [4] = tested on: citrated human plasma; test: Activated partial thromboplastin time; details: ellagic acid initiator
# Summary of the method: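 Test compound in citrated human plasma with pre-warmed APTT reagent (0.2% ellagic acid), incubated 4 min. Clotting started with 25 mM CaCl2 at 37 °C and time to clot read on a fibrometer. One-stage recalcification format, each assay in duplicate. Clotting time versus concentration fitted to a quadratic trendline to get the concentration that doubles APTT.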
smiles,measurement,setting,value
CCOC(=O)c1c(C)oc2cc(OC)c(OCc3oc4cc(OC)c(OS(=O)(=O)[O-])cc4c3C(=O)OCC)cc12.[Na+] [12a],mechanism of thrombin inhibition,[1]; Michaelis-Menten kinetics,"non-competitive, allosteric mechanism"
same,VMAX of Spectrozyme TH hydrolysis,[1]; in presence of 1.5 μM 12a,97 ± 13 mAUmin^−1μM^−1
same,VMAX of Spectrozyme TH hydrolysis,[1]; in presence of 3.0 μM 12a,107 ± 14 mAUmin^−1μM^−1
same,VMAX of Spectrozyme TH hydrolysis,[1]; in presence of 10.5 μM 12a,73 ± 13 mAUmin^−1μM^−1
same,VMAX of Spectrozyme TH hydrolysis,[1]; in presence of 30 μM 12a,66 ± 6 mAUmin^−1μM^−1
same,decrease in maximal velocity of reaction,[1]; upon approximately 50% saturation of the enzyme,~ 34%
COC(=O)c1c(C)oc2cc(OC)c(OCc3oc4cc(OC)c(OS(=O)(=O)[O-])cc4c3C(=O)OC)cc12.[Na+] [12b],concentration required to double PT (2×PT),[2],850 to 2100 µM
COc1cc2oc(C)c(C(=O)OC(C)(C)C)c2cc1OCc1oc2cc(OC)c(OS(=O)(=O)[O-])cc2c1C(=O)OC(C)(C)C.[Na+] [12c],fold improvement of inhibition potency with lipophilicity of 3-ester,"[3]; across 12a, 12b, 12c",8.2 fold
same,concentration required to double APTT (2×APTT),[4],355 to 1250 µM
COCCOC(=O)c1c(C)oc2cc(OC)c(OCc3oc4cc(OC)c(OS(=O)(=O)[O-])cc4c3C(=O)OCCOC)cc12.[Na+] [12d],fold change in IC50 (weaker) relative to 12a,[3],6.2 fold
CCOC(=O)c1c(C)oc2cc(OCC)c(OCc3oc4cc(OCC)c(OS(=O)(=O)[O-])cc4c3C(=O)OCC)cc12.[Na+] [12e],concentration required to double APTT (2×APTT),[4],355 to 1250 µM
CCOC(=O)c1c(C)oc2cc(OC(C)C)c(OCc3oc4cc(OC(C)C)c(OS(=O)(=O)[O-])cc4c3C(=O)OCC)cc12.[Na+] [12f],"fold increase in potency, ethyl to isopropyl at 6-position",[3]; 12f versus 12e,~4 fold
CCOC(=O)c1c(COc2cc3c(C(=O)OCC)c(CN4CCOCC4)oc3cc2OC)oc2cc(OC)c(OS(=O)(=O)[O-])cc12.[Na+] [compound 13],fold change in IC50 (weaker) relative to 12a,[3],2.2 fold
COc1cc2oc(C)c(C(=O)N3CCOCC3)c2cc1OCc1oc2cc(OC)c(OS(=O)(=O)[O-])cc2c1C(=O)N1CCOCC1.[Na+] [compound 14],fold loss of affinity from t-butyl ester dimer,[3]; comparator printed as dimer 2c,more than 270 fold
COc1cc2oc(C)c(C(=O)O)c2cc1OCc1oc2cc(OC)c(OS(=O)(=O)[O-])cc2c1C(=O)O.[Na+] [compound 15],fold change in IC50 (weaker) relative to 12a,[3],6.2 fold
CCOC(=O)c1c(C)oc2cc(OCc3oc4cc(OC)c(OS(=O)(=O)[O-])cc4c3C(=O)OCC)c(OS(=O)(=O)[O-])cc12.[Na+].[Na+] [compound 17],fold weaker thrombin inhibition of di-sulfated dimers,[3],6–17 fold
CCOC(=O)c1c(C)oc2cc(OC)c(OCc3oc4cc(OS(=O)(=O)[O-])c(OS(=O)(=O)[O-])cc4c3C(=O)OCC)cc12.[Na+].[Na+] [compound 18],fold weaker thrombin inhibition of di-sulfated dimers,[3],6–17 fold
